The results in this text go back to ChEMBL document CHEMBL1938272 (Bioorg Med Chem, 2012).

Experiment [1] has as its target T1, Aromatase (Homo sapiens, UniProt P11511).
T1 sequence (P11511 whole entry): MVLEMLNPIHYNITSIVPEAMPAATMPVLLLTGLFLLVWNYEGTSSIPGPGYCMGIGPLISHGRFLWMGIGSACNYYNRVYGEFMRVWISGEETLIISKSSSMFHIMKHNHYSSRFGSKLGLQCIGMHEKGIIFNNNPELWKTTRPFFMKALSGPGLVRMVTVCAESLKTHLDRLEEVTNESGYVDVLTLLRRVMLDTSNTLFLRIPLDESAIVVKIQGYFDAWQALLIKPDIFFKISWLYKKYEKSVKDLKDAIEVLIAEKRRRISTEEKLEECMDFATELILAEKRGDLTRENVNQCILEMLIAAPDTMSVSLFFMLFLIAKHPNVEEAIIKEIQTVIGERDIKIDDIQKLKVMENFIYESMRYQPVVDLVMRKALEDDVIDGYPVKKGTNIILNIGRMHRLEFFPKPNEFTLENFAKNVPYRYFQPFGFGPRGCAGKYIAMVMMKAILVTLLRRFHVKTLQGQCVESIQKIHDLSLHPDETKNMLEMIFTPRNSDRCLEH

In experiment [2] the test system is Radical scavenging activity. The experiment is described as follows: Antioxidant activity assessed as DPPH free radical scavenging activity at 400 uM after 30 mins by spectrophotometry. It is filed as functional. Background: Loss of DPPH colour is used to gauge radical scavenging.
The target in experiment [3] is T1, Aromatase. To be noted: 2 h, read-out: Imax.
Experiment [4] relates to RAW264.7. The experiment is described as follows: Antiinflammatory activity in mouse RAW264.7 cells assessed as inhibition of LPS-induced NO production at 40 uM preincubated for 30 mins before LPS challenge by Griess method. (Nitrite, measured by Griess reagent, commonly stands in for NO production.)
Experiment [5] addresses NAD(P)H dehydrogenase [quinone] 1 (Mus musculus) (UniProt Q64669). In words: Induction of QR1-mediated cytoprotective activity in mouse Hepa-1c1c7 cells at 50 uM assessed as cell survival. It is filed as cell-based.
Experiment [6] concerns MCF7. The experiment is described as follows: Antiproliferative activity against human MCF7 cells after 72 hrs by SRB assay. It counts as functional, cell-based. The note with it: MCF7, 72 h. A digest of the protocol:
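MCF-7 breast cancer cells exposed to serially diluted compounds (DMSO) for 72 h at 37 °C in CO2 incubator; fixed with 10% trichloroacetic acid, stained with 0.4% SRB, OD read at 515 nm. Zero-day control of 1 × 10^4 cells per well processed after 30 min. Survival = (OD test − OD zero-day)/(OD control − OD zero-day) × 100; IC50 from survival.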

Experiment [7] addresses NAD(P)H dehydrogenase [quinone] 1 (Mus musculus) (UniProt Q64669). The experiment is described as follows: Induction of QR1-mediated cytoprotective activity in mouse BPrc1 cells at 50 uM assessed as cell survival. It is filed as cell-based.
The target is the same in experiment [8]. The experiment is described as follows: Induction of QR1-mediated cytoprotective activity in mouse TAOc1 mutant Hepa cells at 50 uM assessed as cell survival. It counts as cell-based.
Experiment [9] concerns HEK293. In words: Inhibition of TNFalpha-activated NF-kappaB expressed in HEK293 cells at 50 uM by luciferase reporter gene assay. It is filed as cell-based. (In general: In a reporter assay the amount or activity of a reporter protein is the signal.)

By IC50 is commonly meant the concentration that gives 50% inhibition. The low end stands for greater potency in that assay, the high end for weaker potency in that assay.

NAD(P)H dehydrogenase [quinone] 1 (Mus musculus), sequence (Q64669 whole entry): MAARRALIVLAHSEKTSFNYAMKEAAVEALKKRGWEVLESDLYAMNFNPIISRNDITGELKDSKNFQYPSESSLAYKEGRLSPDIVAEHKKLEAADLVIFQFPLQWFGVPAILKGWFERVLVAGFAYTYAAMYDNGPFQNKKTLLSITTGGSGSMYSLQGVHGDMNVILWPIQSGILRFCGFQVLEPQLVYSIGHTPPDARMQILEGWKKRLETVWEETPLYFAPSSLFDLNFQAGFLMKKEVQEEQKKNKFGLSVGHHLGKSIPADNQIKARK

As for `Clc1ccc(-c2nsc(-c3ccc(Cl)c(Cl)c3)n2)cc1Cl`, the IC50 in experiment [1] is over 50 µM; in experiment [6], 23.5 µM. Further, the inhibition in [2] worked out at 9.6%. The inhibition at 50 µM in experiment [3] was 23%. Besides, the inhibition at 40 µM in experiment [4] is 21.5%. In addition, in [5], the Survival was found to be 80%.
The compound `O=[N+]([O-])c1ccc(-c2nsc(-c3ccc([N+](=O)[O-])cc3)n2)cc1` had an IC50 in experiment [1] of over 50 µM. For the same compound, in experiment [2], the inhibition came out at 7.3%. The inhibition at 50 µM in [3] came out at 29.4%. In experiment [4], the inhibition at 40 µM came out at 1.6%. Further, the Survival in experiment [5] was determined as 78.9%.
Consider `Brc1ccccc1-c1nsc(-c2ccccc2Br)n1`, for which the figures for the Survival in [7], in [8] and in experiment [5] were 100%, 99.1% and 72.5%, respectively. Also, the half-inhibitory concentration (IC50) in [1] is over 50 µM; in experiment [6], 35 µM. Besides, the inhibition in experiment [2] was found to be 1.8%; in experiment [9], 0%. Also, the inhibition at 50 µM in experiment [3] turned out to be 44.8%. Besides, the inhibition at 40 µM in experiment [4] was 9.1%.
With `CCCCc1ccc(-c2nsc(-c3ccc(CCCC)cc3)n2)cc1`, in experiment [1], the IC50 was over 50 µM. In experiment [2], the inhibition is 2.1%. In addition, in [3], the inhibition at 50 µM came to 35.5%. In experiment [4], the inhibition at 40 µM is -3.5%. Besides, the Survival in experiment [5] was 100%.
As for `Oc1ccc(CCc2cc(O)cc(O)c2)cc1` [DIHYDRORESVERATROL], the IC50 in [1] is over 50 µM; in experiment [6] it was 30.3 µM. The inhibition in experiment [2] amounted to 14.7%; in experiment [9], 16.7%. The inhibition at 50 µM in experiment [3] came out at 37.8%. Moreover, in experiment [4], the inhibition at 40 µM came to 36.2%. Also, the Survival in experiment [5] stood at 82.6%.
For `N#Cc1cccc(-c2nsc(-c3cccc(C#N)c3)n2)c1`, in experiment [1], the IC50 was over 50 µM. Besides, the inhibition in experiment [2] amounted to 1.4%. Further, the inhibition at 50 µM in experiment [3] is 22.1%. Further, the inhibition at 40 µM in experiment [4] worked out at 26.4%. Moreover, the Survival in experiment [5] worked out at 57.9%.
Turning to `Brc1ccc(-c2nsc(-c3ccc(Br)cc3)n2)cc1`, the Survival in experiment [7] was 60.3%; in experiment [8] it was 80.1%; in experiment [5] it was 87%. The compound further yielded a half-maximal inhibitory concentration (IC50) in [1] of over 50 µM. Further, the inhibition in experiment [2] amounted to 0.8%; in experiment [9], 0%. Moreover, the inhibition at 50 µM in experiment [3] is 37.4%. For the same compound, in experiment [4], the inhibition at 40 µM was determined as 17.1%.
For `Fc1ccc(-c2nsc(-c3ccc(F)cc3)n2)cc1`, the Survival amounted to 86.4% in experiment [7], 83% in [8] and 96.3% in experiment [5]. Also, the IC50 in experiment [1] is over 50 µM; in [6] it was 18.8 µM. Also, the inhibition in [2] was found to be 6.9%; in [9], 0%. For the same compound, in experiment [3], the inhibition at 50 µM turned out to be 45.2%. The inhibition at 40 µM in [4] was 22.2%.
Consider `FC(F)(F)c1ccc(-c2nsc(-c3ccc(C(F)(F)F)cc3)n2)cc1`, for which the figures for the Survival in experiment [7], in experiment [8] and in experiment [5] were 71%, 91% and 97.9%, respectively. Also, the IC50 in experiment [1] is over 50 µM. The inhibition in [2] worked out at 2.5%; in experiment [9] it was 0%. Moreover, the inhibition at 50 µM in experiment [3] was 41%. Further, in experiment [4], the inhibition at 40 µM was 8.5%.
Consider `c1ccc2cc(-c3nsc(-c4ccc5ccccc5c4)n3)ccc2c1`, for which the Survival in [7] came to 98.1%; in experiment [8], 96.9%; in experiment [5], 88.8%. For the same compound, in experiment [1], the 50% inhibitory concentration (IC50) was over 50 µM. Besides, in [2], the inhibition came out at 1.1%. Further, the inhibition at 50 µM in experiment [3] is 15.8%. In [4], the inhibition at 40 µM stood at 0.5%.
Compound `Cc1ccc(-c2nsc(-c3ccc(C)cc3)n2)cc1` had an IC50 in experiment [1] of over 50 µM. In addition, in [2], the inhibition was 7.2%. Moreover, in experiment [3], the inhibition at 50 µM came to 21.3%. Also, in [4], the inhibition at 40 µM was determined as 9.6%. In addition, the Survival in experiment [5] was found to be 96.8%.
For `Fc1ccccc1-c1nsc(-c2ccccc2F)n1`, the Survival in experiment [7] came to 88.4%; in experiment [8] it was 82.5%; in experiment [5], 86.2%. Moreover, the values for the IC50 in experiment [1] and in experiment [6] were over 50 µM and 31.4 µM, respectively. The inhibition in [2] worked out at 3.8%. In addition, the inhibition at 50 µM in experiment [3] turned out to be 53.2%. Moreover, the inhibition at 40 µM in [4] was determined as 24.6%.
`Cc1ccc(-c2nsc(-c3ccc(C)cc3Br)n2)c(Br)c1` displayed an IC50 in experiment [1] of over 50 µM. The figures for the inhibition in experiment [2] and in experiment [9] were 3.4% and 0%, respectively. For the same compound, in experiment [3], the inhibition at 50 µM worked out at 48.3%. The inhibition at 40 µM in [4] stood at 25%. Further, the Survival in experiment [5] turned out to be 49.6%.
Regarding `Fc1cccc(-c2nsc(-c3cccc(F)c3)n2)c1`, the Survival in experiment [7] turned out to be 73.5%; in experiment [8], 77.1%; in experiment [5] it was 77.6%. Further, the IC50 was over 50 µM in experiment [1] and 34.5 µM in experiment [6]. In addition, the inhibition in experiment [2] came out at 1.3%. The inhibition at 50 µM in [3] was 41.8%. Besides, the inhibition at 40 µM in experiment [4] was 3.2%.
For `N#Cc1ccc(-c2nsc(-c3ccc(C#N)cc3)n2)cc1`, the IC50 in [1] was over 50 µM; in experiment [6], 31.3 µM. Further, the inhibition in [2] was 6%. Moreover, in experiment [3], the inhibition at 50 µM amounted to 38.5%. In experiment [4], the inhibition at 40 µM is -0.4%. The Survival in [5] was found to be 46.2%.
As for `Ic1ccc(-c2nsc(-c3ccc(I)cc3)n2)cc1`, the IC50 in experiment [1] is over 50 µM. Moreover, the inhibition at 50 µM in experiment [3] came to 36.7%. The inhibition in experiment [9] is 0%. Moreover, the inhibition at 40 µM in [4] was 20.3%. Moreover, in experiment [5], the Survival stood at 105%.
Take `Clc1ccc(-c2nsc(-c3ccc(Cl)cc3Cl)n2)c(Cl)c1`: the results for the Survival in experiment [7], in [8] and in experiment [5] were 89.8%, 82.4% and 30.6%, respectively. The IC50 in experiment [1] is over 50 µM. Further, the inhibition in experiment [2] worked out at 2.9%. In addition, in experiment [3], the inhibition at 50 µM stood at 40.3%. Further, the inhibition at 40 µM in [4] turned out to be 25%.
Regarding `FC(F)(F)c1ccccc1-c1nsc(-c2ccccc2C(F)(F)F)n1`, the Survival was 81% in experiment [7], 89.8% in [8] and 88.8% in experiment [5]. For the same compound, the IC50 in experiment [1] is over 50 µM. For the same compound, the inhibition in [2] was 2.9%; in experiment [9] it was 0%. The inhibition at 50 µM in experiment [3] amounted to 21.6%. Further, the inhibition at 40 µM in [4] was found to be 6.7%.
`Oc1ccc(/C=C/c2cc(O)cc(O)c2)cc1`: the Survival in [7] stood at 86.3%; in experiment [8], 86.3%; in [5] it was 88.7%.
In the case of `COc1ccc(-c2nsc(-c3ccc(OC)cc3)n2)cc1`, the IC50 in [1] is over 50 µM; in experiment [6], 17.4 µM. In addition, the inhibition in experiment [2] is 3.1%. For the same compound, in experiment [3], the inhibition at 50 µM is 11.1%. Moreover, in experiment [4], the inhibition at 40 µM came to 1.7%. For the same compound, the Survival in experiment [5] stood at 94.2%.
For `Cc1cc(Br)ccc1-c1nsc(-c2ccc(Br)cc2C)n1`, the Survival is 95.9% in [7], 68.6% in experiment [8] and 71.3% in experiment [5]. For the same compound, the IC50 in [1] is over 50 µM; in experiment [6], 39.8 µM. Also, the values for the inhibition in [2] and in experiment [9] were 2.2% and 6.7%, respectively. In addition, in experiment [3], the inhibition at 50 µM was 47.8%. Besides, in experiment [4], the inhibition at 40 µM is 23.3%.
